Assay results from ChEMBL document CHEMBL1144291, “Synthesis of 9-(2-beta-C-methyl-beta-d-ribofuranosyl)-6-substituted purine derivatives as inhibitors of HCV RNA replication” (Bioorg Med Chem Lett, 2005).

Legend:
Hepatitis C virus [1] = test: Inhibition of hepatitis C virus RNA replication in a subgenomic replicon cell line; type: functional, organism-based, Hepacivirus hominis
In short: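 HCV subgenomic replicon cells exposed to compound for 48 h; relative HCV replicon RNA then measured by luciferase reporter assay.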

Hepatitis C virus [2] = test: Cytotoxicity concentration to inhibit hepatitis C virus RNA replication in a subgenomic replicon cell line; type: functional, Hepacivirus hominis
In short: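 MTS assay run on samples set up in parallel with the HCV subgenomic replicon cultures.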

CNCCN(C)c1ncnc2c1ncn2C1O[C@H](CO)[C@@H](O)[C@@]1(C)O (stereo not given in full)
EC50 (Hepatitis C virus [1]): 200 µM | CC50 (Hepatitis C virus [2]): 300 µM

C[C@]1(O)C(n2cnc3c(N4CCOCC4)ncnc32)O[C@H](CO)[C@H]1O (stereo not given in full)
EC50 (Hepatitis C virus [1]): 100 µM | CC50 (Hepatitis C virus [2]): 300 µM

CCNc1ncnc2c1ncn2C1O[C@H](CO)[C@@H](O)[C@@]1(C)O (stereo not given in full)
EC50 (Hepatitis C virus [1]): 8 µM | CC50 (Hepatitis C virus [2]): 300 µM

C[C@]1(O)C(n2cnc3c(C(=N)NO)ncnc32)O[C@H](CO)[C@H]1O (stereo not given in full)
EC50 (Hepatitis C virus [1]): 100 µM | CC50 (Hepatitis C virus [2]): 300 µM

COC(=N)c1ncnc2c1ncn2C1O[C@H](CO)[C@@H](O)[C@@]1(C)O (stereo not given in full)
EC50 (Hepatitis C virus [1]): 120 µM | CC50 (Hepatitis C virus [2]): 300 µM

C[C@]1(O)C(n2cnc3c(NOCCO)ncnc32)O[C@H](CO)[C@H]1O (stereo not given in full)
EC50 (Hepatitis C virus [1]): 80 µM | CC50 (Hepatitis C virus [2]): 300 µM

C[C@]1(O)C(n2cnc3c(NCCN)ncnc32)O[C@H](CO)[C@H]1O (stereo not given in full)
EC50 (Hepatitis C virus [1]): 25 µM | CC50 (Hepatitis C virus [2]): 300 µM

CC1(C)OCC(CNc2ncnc3c2ncn3C2O[C@H](CO)[C@@H](O)[C@@]2(C)O)O1 (stereo not given in full)
EC50 (Hepatitis C virus [1]): 300 µM | CC50 (Hepatitis C virus [2]): 300 µM

CC(C)NC(=O)N(O)c1ncnc2c1ncn2C1O[C@H](CO)[C@@H](O)[C@@]1(C)O (stereo not given in full)
EC50 (Hepatitis C virus [1]): 6 µM | CC50 (Hepatitis C virus [2]): 300 µM

CCOc1ccccc1CNc1ncnc2c1ncn2C1O[C@H](CO)[C@@H](O)[C@@]1(C)O (stereo not given in full)
EC50 (Hepatitis C virus [1]): 50 µM | CC50 (Hepatitis C virus [2]): 250 µM

CCC(=O)N(O)c1ncnc2c1ncn2C1O[C@H](CO)[C@@H](O)[C@@]1(C)O (stereo not given in full)
EC50 (Hepatitis C virus [1]): 3.3 µM | CC50 (Hepatitis C virus [2]): 300 µM

COc1ncnc2c1ncn2C1O[C@H](COP(=O)(OCCSC(=O)C(C)(C)C)OCCSC(=O)C(C)(C)C)[C@@H](O)[C@@]1(C)O (stereo not given in full)
EC50 (Hepatitis C virus [1]): 0.1 µM | CC50 (Hepatitis C virus [2]): 300 µM

C[C@]1(O)C(n2cnc3c(NCC4CCCO4)ncnc32)O[C@H](CO)[C@H]1O (stereo not given in full)
EC50 (Hepatitis C virus [1]): 300 µM | CC50 (Hepatitis C virus [2]): 300 µM

C[C@]1(O)C(n2cnc3c(NO)ncnc32)O[C@H](CO)[C@H]1O (stereo not given in full)
EC50 (Hepatitis C virus [1]): 1.8 µM | CC50 (Hepatitis C virus [2]): 300 µM

CCNC(=O)N(OC)c1ncnc2c1ncn2C1O[C@H](CO)[C@@H](O)[C@@]1(C)O (stereo not given in full)
EC50 (Hepatitis C virus [1]): 80 µM | CC50 (Hepatitis C virus [2]): 300 µM

CONc1ncnc2c1ncn2C1O[C@H](CO)[C@@H](O)[C@@]1(C)O (stereo not given in full)
EC50 (Hepatitis C virus [1]): 4 µM | CC50 (Hepatitis C virus [2]): 300 µM

C[C@]1(O)C(n2cnc3c(N(O)C(=O)Nc4ccccc4)ncnc32)O[C@H](CO)[C@H]1O (stereo not given in full)
EC50 (Hepatitis C virus [1]): 1.8 µM | CC50 (Hepatitis C virus [2]): 300 µM

CCONc1ncnc2c1ncn2C1O[C@H](CO)[C@@H](O)[C@@]1(C)O (stereo not given in full)
EC50 (Hepatitis C virus [1]): 30 µM | CC50 (Hepatitis C virus [2]): 300 µM

CSc1ncnc2c1ncn2C1O[C@H](CO)[C@@H](O)[C@@]1(C)O (stereo not given in full)
EC50 (Hepatitis C virus [1]): 11 µM | CC50 (Hepatitis C virus [2]): 300 µM

C[C@]1(O)C(n2cnc3c(-c4ccco4)ncnc32)O[C@H](CO)[C@H]1O (stereo not given in full)
EC50 (Hepatitis C virus [1]): 275 µM | CC50 (Hepatitis C virus [2]): 300 µM

CN(C)c1ncnc2c1ncn2C1O[C@H](CO)[C@@H](O)[C@@]1(C)O (stereo not given in full)
EC50 (Hepatitis C virus [1]): 9 µM | CC50 (Hepatitis C virus [2]): 300 µM

C[C@]1(O)C(n2cnc3c(N4CCCS4)ncnc32)O[C@H](CO)[C@H]1O (stereo not given in full)
EC50 (Hepatitis C virus [1]): 15 µM | CC50 (Hepatitis C virus [2]): 200 µM

C[C@]1(O)C(n2cnc3c(NCCC(N)=O)ncnc32)O[C@H](CO)[C@H]1O (stereo not given in full)
EC50 (Hepatitis C virus [1]): 150 µM | CC50 (Hepatitis C virus [2]): 300 µM

C[C@]1(O)C(n2cnc3c2NCN=C3N(CCO)CCO)O[C@H](CO)[C@H]1O (stereo not given in full)
EC50 (Hepatitis C virus [1]): 20 µM | CC50 (Hepatitis C virus [2]): 300 µM

CC(CNC1=NCNc2c1ncn2C1O[C@H](CO)[C@@H](O)[C@@]1(C)O)c1ccccc1 (stereo not given in full)
EC50 (Hepatitis C virus [1]): 25 µM | CC50 (Hepatitis C virus [2]): 300 µM

C[C@]1(O)C(n2cnc3c2NCN=C3NCCO)O[C@H](CO)[C@H]1O (stereo not given in full)
EC50 (Hepatitis C virus [1]): 60 µM | CC50 (Hepatitis C virus [2]): 300 µM

CN(O)c1ncnc2c1ncn2C1O[C@H](CO)[C@@H](O)[C@@]1(C)O (stereo not given in full)
EC50 (Hepatitis C virus [1]): 4 µM | CC50 (Hepatitis C virus [2]): 300 µM

CON(C)c1ncnc2c1ncn2C1O[C@H](CO)[C@@H](O)[C@@]1(C)O (stereo not given in full)
EC50 (Hepatitis C virus [1]): 33 µM | CC50 (Hepatitis C virus [2]): 300 µM

CSc1cccc(Nc2ncnc3c2ncn3C2O[C@H](CO)[C@@H](O)[C@@]2(C)O)c1 (stereo not given in full)
EC50 (Hepatitis C virus [1]): 300 µM | CC50 (Hepatitis C virus [2]): 300 µM

C[C@]1(O)C(n2cnc3c(C(=N)N)ncnc32)O[C@H](CO)[C@H]1O (stereo not given in full)
EC50 (Hepatitis C virus [1]): 100 µM | CC50 (Hepatitis C virus [2]): 300 µM

C[C@]1(O)C(n2cnc3c(N(O)C(=O)OCc4ccccc4)ncnc32)O[C@H](CO)[C@H]1O (stereo not given in full)
EC50 (Hepatitis C virus [1]): 20 µM | CC50 (Hepatitis C virus [2]): 300 µM

CCNC(=O)Nc1ncnc2c1ncn2C1O[C@H](CO)[C@@H](O)[C@@]1(C)O (stereo not given in full)
EC50 (Hepatitis C virus [1]): 80 µM | CC50 (Hepatitis C virus [2]): 300 µM

C[C@]1(O)C(n2cnc3c(-c4ccsc4)ncnc32)O[C@H](CO)[C@H]1O (stereo not given in full)
EC50 (Hepatitis C virus [1]): 300 µM | CC50 (Hepatitis C virus [2]): 300 µM

CNc1ncnc2c1ncn2C1O[C@H](CO)[C@@H](O)[C@@]1(C)O (stereo not given in full)
EC50 (Hepatitis C virus [1]): 1 µM | CC50 (Hepatitis C virus [2]): 300 µM

COC(=O)N(O)c1ncnc2c1ncn2C1O[C@H](CO)[C@@H](O)[C@@]1(C)O (stereo not given in full)
EC50 (Hepatitis C virus [1]): 3 µM | CC50 (Hepatitis C virus [2]): 250 µM

CCOc1ncnc2c1ncn2C1O[C@H](CO)[C@@H](O)[C@@]1(C)O (stereo not given in full)
EC50 (Hepatitis C virus [1]): 13 µM | CC50 (Hepatitis C virus [2]): 300 µM

C[C@]1(O)C(n2cnc3c(O)ncnc32)O[C@H](CO)[C@H]1O (stereo not given in full)
EC50 (Hepatitis C virus [1]): 8 µM | CC50 (Hepatitis C virus [2]): 300 µM

CCOc1ncnc2c1ncn2C1O[C@H](COP(=O)(OCCSC(C)=O)OCCSC(C)=O)[C@@H](O)[C@@]1(C)O (stereo not given in full)
EC50 (Hepatitis C virus [1]): 0.08 µM | CC50 (Hepatitis C virus [2]): 300 µM

C[C@]1(O)C(n2cnc3c2NCN=C3NOCCO)O[C@H](CO)[C@H]1O (stereo not given in full)
EC50 (Hepatitis C virus [1]): 80 µM | CC50 (Hepatitis C virus [2]): 300 µM

C[C@]1(O)C(n2cnc3c(C(=N)S)ncnc32)O[C@H](CO)[C@H]1O (stereo not given in full)
EC50 (Hepatitis C virus [1]): 120 µM | CC50 (Hepatitis C virus [2]): 300 µM

COc1ncnc2c1ncn2C1O[C@H](CO)[C@@H](O)[C@@]1(C)O (stereo not given in full)
EC50 (Hepatitis C virus [1]): 9 µM | CC50 (Hepatitis C virus [2]): 300 µM

CCNC(=O)N(O)c1ncnc2c1ncn2C1O[C@H](CO)[C@@H](O)[C@@]1(C)O (stereo not given in full)
EC50 (Hepatitis C virus [1]): 2.2 µM | CC50 (Hepatitis C virus [2]): 200 µM

CCNC(=O)N(O)C1=NCNc2c1ncn2C1O[C@H](CO)[C@@H](O)[C@@]1(C)O (stereo not given in full)
EC50 (Hepatitis C virus [1]): 200 µM | CC50 (Hepatitis C virus [2]): 300 µM

C[C@]1(O)C(n2cnc3c(-c4cccs4)ncnc32)O[C@H](CO)[C@H]1O (stereo not given in full)
EC50 (Hepatitis C virus [1]): 80 µM | CC50 (Hepatitis C virus [2]): 200 µM

C[C@@]1(O)[C@H](O)[C@@H](CO)O[C@H]1n1cnc2c(N)ncnc21
EC50 (Hepatitis C virus [1]): 0.3 µM | CC50 (Hepatitis C virus [2]): 300 µM
